Screening results: PubChem, several laboratories
A3A deaminase = inhibitors of human APOBEC3A DNA deaminase | AID 493011 | actives 0.41% (n = 330,000) | recombinant A3A, FAM/TAMRA ssDNA deamination fluorescence | inhibition, % at 20 µM;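 active means at least 40% inhibition at 20 µM here, with at most 30% in a related deaminase screen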;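 further: plate controls were A3A with DMSO for no effect and wells lacking A3A enzyme for full effect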
Target sequence (P31941 whole entry, looked up): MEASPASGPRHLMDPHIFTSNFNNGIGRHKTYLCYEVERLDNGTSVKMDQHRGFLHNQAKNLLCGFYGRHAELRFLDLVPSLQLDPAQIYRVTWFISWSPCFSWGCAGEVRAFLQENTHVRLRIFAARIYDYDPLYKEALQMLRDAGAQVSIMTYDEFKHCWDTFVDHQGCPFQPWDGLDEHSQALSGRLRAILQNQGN
A3G deaminase = inhibitors of human APOBEC3G DNA deaminase. Q9HC16. recombinant A3G, ssDNA deamination FAM/TAMRA fluorescence. inhibition, % at 20 µM. actives 0.28% (n = 330,000);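 active means inhibition of at least 40% at 20 µM, with no more than 30% in the related APOBEC3A deaminase screen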;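 further: plate controls were DMSO wells with A3G for no effect and wells lacking A3G enzyme for full effect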
Target sequence (Q9HC16 whole entry, looked up): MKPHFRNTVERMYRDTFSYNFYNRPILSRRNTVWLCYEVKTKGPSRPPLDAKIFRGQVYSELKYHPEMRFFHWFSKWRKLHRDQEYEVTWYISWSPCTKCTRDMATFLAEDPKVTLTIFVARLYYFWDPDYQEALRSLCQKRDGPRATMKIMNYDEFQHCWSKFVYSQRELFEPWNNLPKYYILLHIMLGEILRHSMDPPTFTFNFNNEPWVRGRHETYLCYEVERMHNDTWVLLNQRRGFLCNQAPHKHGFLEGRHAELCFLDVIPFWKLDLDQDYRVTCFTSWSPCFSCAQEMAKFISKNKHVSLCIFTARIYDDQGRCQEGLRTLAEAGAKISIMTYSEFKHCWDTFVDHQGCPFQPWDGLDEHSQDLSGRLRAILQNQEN
CAL PDZ FP-1 = blocks peptide binding to human CAL PDZ domain | purified CAL PDZ, TMR-peptide fluorescence polarization, 1 h | inhibition, % at 20 µM | Q9HD26 | actives 0.02% (n = 330,000);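 active means highest replicate inhibition of at least 40%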;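 further: plate controls were DMSO neutral control wells for no effect and unlabeled competitor peptide control wells for full effect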
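Assay system – tagged CAL PDZ protein CerCALP, purified · Timing – 1 h at RT · Compound – single point, 20 µM · Measured by – fluorescence polarization from S- and P-plane intensities, G-factor corrected · Evaluation – inhibition from polarization loss · Probe or stimulus – TMR reporter peptide T*-PRC34 · Buffer or medium – pH 7.4 phosphate-saline buffer, reducing agent, detergent, IgG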
CAL PDZ FP-2 = blocks peptide binding to the human CAL PDZ domain | inhibition, % at 24.9 µM | purified CAL PDZ, TMR-peptide fluorescence polarization, 1 h | actives 0.92% (n = 300,000) | AID 602252;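 active means mean inhibition of at least 30% with at least half of replicates also reaching 30%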;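 further: 0% = DMSO neutral control and 100% = excess unlabeled competitor peptide PRC23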
Keap1 Nrf2 FP = Keap1-Nrf2 (human) interaction inhibition; Keap1 Kelch-Nrf2 peptide fluorescence polarization, 1536-well; inhibition, % at 9.4 µM; actives 0.15% (n = 340,000); in the data active means inhibition above about 12%;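 further: human Keap1 Kelch domain with fluorescein labeled Nrf2 9mer peptide probe; 0% = neutral control wells and 100% = peptide positive control; higher means more block of Keap1 binding to Nrf2 peptide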
C-LANA FP = KSHV C-LANA DNA binding inhibition | MBP-C-LANA/FAM-LBS DNA binding, fluorescence polarization | inhibition, % at 9 µM | actives 0.078% (n = 340,000);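 active means highest replicate inhibition at or above 60% at 9 µM, even if other replicates fall short; inactive means all replicates below 60% inhibition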;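 further: 0% = neutral control wells and 100% = 4 µM acridine orange control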
* = called active by the depositor; . = no result given. Shown are actives, neighbours in structure and some others; about 1.7% of the full set was active somewhere.

SMILES | A3A deaminase | A3G deaminase | CAL PDZ FP-1 | CAL PDZ FP-2 | Keap1 Nrf2 FP | C-LANA FP
CCCCN(C)CCNC(=O)c1cc2c(-c3ccccc3F)nn(C)c2s1 | -0.6 | 6.5 | -3.7 | 42.8* | 0.9 | -4.3
Cc1ccc(N=Nc2c(O)[nH]c3ccc(F)cc23)cc1 | -4.7 | 0.9 | -0.1 | . | -6.6 | 41.4
O=S(=O)(Nc1nccs1)c1ccc(Br)cc1 | -2.4 | -4.7 | -2.6 | -2.7 | -0.3 | -1.6
O=C(NCc1ccncc1)C(=O)N/N=C/c1ccccn1 | -1.0 | -4.9 | -1.5 | 55.6* | -2.7 | -2.0
COc1ccccc1Nc1ncc(C(=O)N2CCC(C(N)=O)CC2)c2ccccc12 | -3.6 | -4.3 | . | -24.8 | 0.8 | -0.6
Cc1ccc([N+](=O)[O-])c(OCCN2CCCCCC2)c1 | 3.8 | -0.2 | -0.9 | 56.7* | 0.9 | -2.5
CCCCN(C(=O)C1CC(=O)N(c2ccc(C)cc2)C1)c1c(N)n(CCC)c(=O)[nH]c1=O (centres undefined) | 21.2 | -0.7 | -2.0 | -3.3 | -2.5 | 3.2
Cn1c(=O)oc2cc(S(=O)(=O)N3CCC(C(=O)NCc4ccccc4Cl)CC3)ccc21 | -5.2 | -8.0 | 6.7 | 50.3* | -2.7 | 0.6
CN(/C=C/c1c([N+](=O)[O-])c(=O)n(C)c(=O)n1C)c1ccccc1 | 5.4 | -8.2 | -7.2 | 86.2* | -3.0 | -0.4
CSCCC1COC(c2cccs2)=N1 (centres undefined) | -6.6 | -6.1 | -1.4 | 31.0* | -2.7 | 3.0
CN(Cc1c(F)cccc1Cl)C(=O)C1CC(=O)N(CCc2ccccc2)C1 (centres undefined) | 0.6 | -11.4 | 5.0 | 78.2* | 2.7 | 0.3
COC(=O)c1ccc(Cn2cc([N+](=O)[O-])cn2)cc1 | -0.3 | -6.4 | 0.7 | 68.4* | -1.2 | 1.0
COc1ccc(C2N(c3cc(C)on3)C(=O)C3CCCN32)cc1OC (centres undefined) | -1.8 | -2.6 | -0.2 | 50.8* | 0.5 | 0.8
CC(C)CNC(=S)N(CCN(C)C)Cc1cc2cc3c(cc2[nH]c1=O)OCO3 | -0.4 | -8.5 | -0.1 | . | -2.5 | -1.3
O=C(Nc1ccccc1O)/C(=C\c1ccccc1)NC(=O)c1ccccc1 | -0.8 | -4.7 | -0.4 | . | -5.5 | -0.9
Cc1ccc(NC(=S)N(CCCN2CCCC2)Cc2cccn2Cc2ccc(Cl)cc2)cc1Cl | 1.3 | -5.4 | -2.6 | -7.3 | -10.2 | -15.7
CC(C)(C)[C@H]1COC(=O)CCCC/C=C\C[C@H](CC(=O)N(CCO)Cc2ccccc2)C(=O)N1 | -4.5 | -5.6 | -0.7 | 105.9* | -2.2 | -0.8
C=CCOc1ccccc1C(=O)/C=C1/C(=O)Nc2ccccc21 | -3.8 | -7.8 | . | 70.3* | 0.7 | 1.0
Cc1cc(=O)oc(C)c1C(=O)NCCc1ccc(F)cc1 | -0.7 | -2.1 | . | 38.9* | -1.9 | 1.7
Cc1ccc(S(=O)(=O)N(C)C)cc1NC(=O)CSc1nnc(C2CC2)n1C1CC1 | -3.8 | -8.4 | 0.0 | -1.3 | -0.4 | -1.3
COc1cccc(/C=N/n2c(COc3ccccc3)n[nH]c2=S)c1 | -0.5 | 8.1 | -0.6 | -0.5 | -1.6 | -1.4
O=C1c2ccccc2[C@@H]2C[C@@H](O)[C@H](Nc3cccc(Cl)n3)CCN12 | 4.4 | 4.4 | -0.8 | 5.0 | 0.2 | -0.8
COc1cccc(CNS(=O)(=O)c2c(C(=O)N3CCCCCC3)c(C)n(C)c2C)c1 | -0.7 | -2.3 | -1.0 | -5.1 | -5.1 | 0.5
CC(C)CSc1nnc(N)s1 | -2.7 | -3.1 | -0.6 | 57.5* | 0.1 | -0.8
C=C(C)C(=O)Nc1cccnc1Oc1ccc(F)cc1 | -3.8 | -6.6 | -0.1 | 111.5* | -3.6 | 1.3
SMILES | A3A deaminase | A3G deaminase | CAL PDZ FP-1 | CAL PDZ FP-2 | Keap1 Nrf2 FP | C-LANA FP
COc1ccc(O)c(C(=O)c2coc(=N)c(C(=O)Nc3ccc(SC(F)F)cc3)c2)c1 | -27.1 | -67.7 | -1.1 | 39.8* | -5.2 | -1.1
OCc1ccnc2oc3ccccc3c12 | -0.7 | -3.5 | -1.7 | -4.1 | -2.6 | -0.2
O=C(NCCOc1ccccc1)c1ccccc1SCC(=O)N1CCCC1 | -0.2 | -5.3 | 0.0 | 0.5 | 0.9 | 0.5
Cc1ccc(-n2nc(C)c3c(=O)[nH]c(C(F)(F)F)nc32)cc1 | 3.5 | -1.7 | . | . | . | .
C/C(CC(=O)Nc1ccc2c(c1)OCCO2)=N\NC(=O)COc1ccc(Cl)c(C)c1 | -5.3 | -0.2 | -1.9 | 47.3* | -4.0 | -1.0
CC(C)(C)c1ccc(N2C(=O)CSC2c2cccnc2)cc1 (centres undefined) | 2.4 | -4.4 | -0.5 | . | -3.2 | 0.3
CCOc1ccccc1NC(=O)N1CCCC(c2nc(-c3ccc(C)o3)no2)C1 (centres undefined) | -0.1 | -4.2 | -1.3 | 76.0* | -2.6 | 0.7
CC(C)c1ccc(C2OCC(C)([N+](=O)[O-])CO2)cc1 (centres undefined) | . | . | 19.5 | 90.6* | -6.8 | 0.5
O=c1c2ccccc2nc(SCc2ccc([N+](=O)[O-])cc2)n1-c1ccccc1 | -0.3 | -4.2 | . | 2.9 | -0.3 | 0.7
COCCCN1C(=O)N(c2ccc(F)cc2)C(=O)C1CC(=O)Nc1ccc(OC)cc1 (centres undefined) | -0.5 | -2.2 | 0.0 | -6.4 | 3.7 | -2.8
c1ccc(CNCCCNCCCCNCCCNCc2ccccc2)cc1 | . | . | -1.0 | -1.4 | -2.0 | -0.8
CCCc1cc(=O)n2nc(N3CCC(C(=O)Nc4cccc(C(C)=O)c4)CC3)sc2n1 | -8.4 | -5.8 | 0.6 | . | -4.7 | -0.4
O=C(Nc1ccc(F)cc1)c1cc(-c2ccccc2)no1 | -2.4 | -6.9 | -0.2 | 108.9* | -6.5 | -0.2
CC(C)NC(=O)c1cc(-c2ccc(Br)cc2)on1 | -3.1 | -3.5 | -2.5 | . | -1.4 | 0.1
COc1ccc(C(=O)CCC(C)(C)[N+](=O)[O-])cc1OC | -1.9 | -6.2 | -0.2 | 33.0* | -0.4 | 0.3
O=C(Nc1ccc(F)cc1)N1CCN(C/C=C/c2ccccc2)CC1 | -2.4 | -5.3 | -2.7 | -0.3 | -6.5 | -0.7
CC(=O)Nc1ccc(-c2cc(N)n(-c3ccccc3)n2)cc1 | -1.9 | -6.6 | -0.7 | 9.4 | -1.2 | -1.5
Fc1ccc(Sc2ccccc2CNC2=NCCN2)cc1 | 32.0 | 18.1 | -2.9 | -1.1 | -5.3 | -1.6
CCN(CC(=O)Nc1c(F)cccc1F)C(=O)CSCC(=O)Nc1cccc(C)c1 | 1.5 | -0.1 | 0.0 | 77.8* | -4.0 | 1.4
